From ChEMBL document CHEMBL1124475, “The thieno[3,2-c]pyridine and furo[3,2-c]pyridine rings: new pharmacophores with potential antipsychotic activity” (J Med Chem, 1989)
pIC50: −log10 of the molar value. The source made the active and inactive calls. The calls are words filed in the database; no cut-off is given here.

Legend:
[1] = biological target: T1, Adrenergic receptor alpha-1 (Rattus norvegicus, UniProt P15823+P23944+P43140); experiment: Ability to bind at Alpha-1 adrenergic receptor by displacing [3H]WB-4101; type: protein assay
T1 sequence (P15823 whole entry): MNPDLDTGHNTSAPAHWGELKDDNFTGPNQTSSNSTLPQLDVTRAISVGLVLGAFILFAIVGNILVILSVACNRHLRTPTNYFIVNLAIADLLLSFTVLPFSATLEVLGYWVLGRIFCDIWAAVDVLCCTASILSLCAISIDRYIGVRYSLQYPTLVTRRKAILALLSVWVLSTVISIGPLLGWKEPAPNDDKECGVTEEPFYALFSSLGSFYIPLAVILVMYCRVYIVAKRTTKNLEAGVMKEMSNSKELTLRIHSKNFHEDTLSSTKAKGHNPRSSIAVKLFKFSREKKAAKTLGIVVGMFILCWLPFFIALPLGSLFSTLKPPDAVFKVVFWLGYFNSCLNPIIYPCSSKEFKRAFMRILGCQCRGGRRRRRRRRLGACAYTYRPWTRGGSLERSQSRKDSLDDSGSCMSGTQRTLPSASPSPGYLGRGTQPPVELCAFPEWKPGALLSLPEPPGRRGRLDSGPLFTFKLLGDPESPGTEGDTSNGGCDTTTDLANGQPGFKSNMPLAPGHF
T1 sequence (P23944 whole entry): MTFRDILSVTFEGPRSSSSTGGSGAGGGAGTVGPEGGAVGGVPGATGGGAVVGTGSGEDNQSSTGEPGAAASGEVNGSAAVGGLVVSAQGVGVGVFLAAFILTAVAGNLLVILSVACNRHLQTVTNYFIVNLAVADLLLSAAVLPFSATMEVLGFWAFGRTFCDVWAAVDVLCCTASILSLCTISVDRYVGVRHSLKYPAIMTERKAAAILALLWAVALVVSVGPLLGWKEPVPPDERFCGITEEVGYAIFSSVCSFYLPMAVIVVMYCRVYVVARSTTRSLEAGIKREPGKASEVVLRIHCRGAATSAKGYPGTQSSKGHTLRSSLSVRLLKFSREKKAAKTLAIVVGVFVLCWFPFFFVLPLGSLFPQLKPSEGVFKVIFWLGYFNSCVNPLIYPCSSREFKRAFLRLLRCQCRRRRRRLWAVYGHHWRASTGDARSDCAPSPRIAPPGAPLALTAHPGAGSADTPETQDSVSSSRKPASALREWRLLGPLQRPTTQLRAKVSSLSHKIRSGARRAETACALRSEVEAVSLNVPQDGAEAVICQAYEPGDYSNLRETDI
T1 sequence (P43140 whole entry): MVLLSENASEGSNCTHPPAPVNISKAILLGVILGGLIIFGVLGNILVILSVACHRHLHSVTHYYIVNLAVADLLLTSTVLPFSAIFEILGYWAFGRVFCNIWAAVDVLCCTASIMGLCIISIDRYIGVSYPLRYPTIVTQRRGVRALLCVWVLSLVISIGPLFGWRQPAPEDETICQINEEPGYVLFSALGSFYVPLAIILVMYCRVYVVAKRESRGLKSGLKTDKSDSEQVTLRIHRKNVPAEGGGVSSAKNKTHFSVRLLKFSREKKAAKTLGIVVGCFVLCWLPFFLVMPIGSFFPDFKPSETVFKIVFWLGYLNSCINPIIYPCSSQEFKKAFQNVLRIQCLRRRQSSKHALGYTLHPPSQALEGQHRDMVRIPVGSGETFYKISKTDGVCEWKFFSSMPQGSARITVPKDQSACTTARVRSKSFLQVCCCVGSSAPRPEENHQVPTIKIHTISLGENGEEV

[2] = biological target: T2, Serotonin 1 (5-HT1) receptor (Rattus norvegicus, UniProt P28564+P30940+P19327+P28565); experiment: Ability to bind at 5-hydroxytryptamine 1 receptor of rat hippocampus by displacing [3H]5-HT; type: tissue-based
Procedure, shortened: (§1)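 Rat receptor radioligand displacement, five test-ligand concentrations used to calculate IC50, each assay in duplicate. Some compounds determined four times (in duplicate), with mean IC50 reported.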

[3] = tested on: Rattus norvegicus; experiment: Conditioned avoidance response (CAR) when administered perorally; type: functional; settings: po
[4] = tested on: Rattus norvegicus; experiment: Blockade of apomorphine-induced stereotypy in rats when administered perorally; type: functional; settings: po
[5] = biological target: T3, D(2) dopamine receptor (Rattus norvegicus, UniProt P61169); experiment: Ability to bind at dopamine receptor D2 of rat corpus striatum by displacing [3H]spiperone
T3 sequence (P61169 whole entry): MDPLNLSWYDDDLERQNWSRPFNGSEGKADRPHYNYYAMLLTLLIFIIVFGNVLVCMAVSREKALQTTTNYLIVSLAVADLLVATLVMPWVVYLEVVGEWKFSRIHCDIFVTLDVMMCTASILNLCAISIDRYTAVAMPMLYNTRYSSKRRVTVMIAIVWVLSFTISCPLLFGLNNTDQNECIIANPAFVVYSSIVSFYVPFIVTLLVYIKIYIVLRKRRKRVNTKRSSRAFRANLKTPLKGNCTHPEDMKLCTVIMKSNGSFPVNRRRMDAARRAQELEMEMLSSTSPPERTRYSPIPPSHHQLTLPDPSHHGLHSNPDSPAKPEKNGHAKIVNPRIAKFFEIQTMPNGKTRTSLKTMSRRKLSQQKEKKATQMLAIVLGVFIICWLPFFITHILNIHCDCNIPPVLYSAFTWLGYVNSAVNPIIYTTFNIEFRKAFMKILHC

[6] = tested on: Rattus norvegicus; experiment: Blockade of Sidman-avoidance activity in rats when administered perorally; Inactive; type: functional, organism-based
Procedure, shortened: (§2)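 Rats trained in once-daily Sidman sessions until stable; non-learners after 3 days replaced. Twelve rats dosed 30 min before session. Each rat compared with mean of its previous three drug-free days by paired t test. Testing continued to minimally effective dose; maximum usually 100 mg/kg. MED is mean over 12 animals.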

[7] = tested on: Rattus norvegicus; experiment: Reversal of trifluoperazine-induced catalepsy in rats when administered perorally; Inactive; type: functional, organism-based
[8] = biological target: T4, Serotonin 2 (5-HT2) receptor (Rattus norvegicus, UniProt P30994+P08909+P14842); experiment: Ability to bind at 5-hydroxytryptamine 2 receptor of rat cortex by displacing [3H]spiperone
[9] = tested on: Mus musculus; experiment: Blockade of apomorphine-induced climbing in mice when administered perorally
[10] = tested on: Rattus norvegicus; experiment: Blockade of Sidman-avoidance activity in rats when administered perorally; type: functional; procedure, shortened: as §2
[11] = biological target: T5, 5-hydroxytryptamine receptor 1A (Rattus norvegicus, UniProt P19327); experiment: Ability to bind at 5-hydroxytryptamine 1A receptor of rat hippocampus by displacing [3H]8-OH-DPAT; type: tissue-based; procedure, shortened: as §1
T5 sequence (P19327 whole entry): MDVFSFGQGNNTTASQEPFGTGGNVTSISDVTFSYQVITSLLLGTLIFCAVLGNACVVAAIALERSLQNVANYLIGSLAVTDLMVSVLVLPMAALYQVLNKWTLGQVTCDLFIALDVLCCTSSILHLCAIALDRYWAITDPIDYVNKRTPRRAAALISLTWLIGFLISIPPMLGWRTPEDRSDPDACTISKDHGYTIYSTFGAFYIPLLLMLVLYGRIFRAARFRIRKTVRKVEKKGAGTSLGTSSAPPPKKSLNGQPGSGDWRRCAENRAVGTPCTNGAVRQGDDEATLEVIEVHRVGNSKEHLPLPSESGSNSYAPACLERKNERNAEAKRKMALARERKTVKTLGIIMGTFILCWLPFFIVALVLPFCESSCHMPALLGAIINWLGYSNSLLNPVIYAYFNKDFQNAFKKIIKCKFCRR

[12] = species: Rattus norvegicus; experiment: animal or person; settings: po
[13] = biological target: T4, Serotonin 2 (5-HT2) receptor; experiment: Ability to bind at serotonin 5-hydroxytryptamine 2 receptors of rat cortex by displacing [3H]spiperone
[14] = biological target: T1, Adrenergic receptor alpha-1; experiment: Ability to bind at alpha-1 adrenergic receptor by displacing [3H]WB-4101; type: protein assay; procedure, shortened: as §1
[15] = biological target: T3, D(2) dopamine receptor; experiment: Ability to bind at Dopamine receptor D2 of rat corpus striatum by displacing [3H]spiperone; procedure, shortened: as §1
[16] = tested on: Mus musculus; experiment: Blockade of apomorphine-induced climbing in mice when administered perorally; type: functional; settings: po
Procedure, shortened: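 Male mice habituated 30 min in individual cages, then dosed orally (distilled H2O or 0.5% Methocel suspension, 10 mL/kg) or vehicle. Apomorphine 1.5 mg/kg sc given 30 min later. Climbing scored at 10, 20, 30 min post-apomorphine. At least five animals per dose, maximum 100 mg/kg.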

[17] = biological target: T2, Serotonin 1 (5-HT1) receptor; experiment: Ability to bind at serotonin 5-hydroxytryptamine 1 receptor of rat hippocampus by displacing [3H]5-HT; type: tissue-based
[18] = biological target: T6, Adrenergic receptor alpha-2 (Rattus norvegicus, UniProt P22086+P19328+P22909); experiment: Ability to bind at alpha-2 adrenergic receptor by displacing [3H]clonidine; type: protein assay
T6 sequence (P22086 whole entry): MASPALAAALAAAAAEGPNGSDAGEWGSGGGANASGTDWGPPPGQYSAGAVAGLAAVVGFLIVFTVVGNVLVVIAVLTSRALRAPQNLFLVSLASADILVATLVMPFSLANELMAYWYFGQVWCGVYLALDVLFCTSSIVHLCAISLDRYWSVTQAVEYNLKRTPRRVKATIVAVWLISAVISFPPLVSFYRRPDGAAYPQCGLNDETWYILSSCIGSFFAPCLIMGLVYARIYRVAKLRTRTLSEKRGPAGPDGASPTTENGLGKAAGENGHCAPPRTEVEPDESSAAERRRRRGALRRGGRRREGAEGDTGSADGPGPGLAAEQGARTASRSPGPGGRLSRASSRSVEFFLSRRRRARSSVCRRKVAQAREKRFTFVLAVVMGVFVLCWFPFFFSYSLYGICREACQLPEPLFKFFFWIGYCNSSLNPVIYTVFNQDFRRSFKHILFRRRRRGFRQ
T6 sequence (P19328 whole entry): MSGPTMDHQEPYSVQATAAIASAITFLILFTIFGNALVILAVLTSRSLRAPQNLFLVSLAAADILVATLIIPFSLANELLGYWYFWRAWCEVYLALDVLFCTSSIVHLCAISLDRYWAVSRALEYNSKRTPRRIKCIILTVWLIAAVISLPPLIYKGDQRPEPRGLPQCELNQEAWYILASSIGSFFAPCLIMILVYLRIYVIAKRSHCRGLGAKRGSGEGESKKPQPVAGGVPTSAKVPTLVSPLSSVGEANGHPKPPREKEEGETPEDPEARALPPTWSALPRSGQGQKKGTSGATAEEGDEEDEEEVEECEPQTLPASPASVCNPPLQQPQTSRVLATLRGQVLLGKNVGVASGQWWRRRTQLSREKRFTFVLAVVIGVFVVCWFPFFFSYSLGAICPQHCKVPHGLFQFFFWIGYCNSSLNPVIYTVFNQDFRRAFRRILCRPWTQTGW
T6 sequence (P22909 whole entry): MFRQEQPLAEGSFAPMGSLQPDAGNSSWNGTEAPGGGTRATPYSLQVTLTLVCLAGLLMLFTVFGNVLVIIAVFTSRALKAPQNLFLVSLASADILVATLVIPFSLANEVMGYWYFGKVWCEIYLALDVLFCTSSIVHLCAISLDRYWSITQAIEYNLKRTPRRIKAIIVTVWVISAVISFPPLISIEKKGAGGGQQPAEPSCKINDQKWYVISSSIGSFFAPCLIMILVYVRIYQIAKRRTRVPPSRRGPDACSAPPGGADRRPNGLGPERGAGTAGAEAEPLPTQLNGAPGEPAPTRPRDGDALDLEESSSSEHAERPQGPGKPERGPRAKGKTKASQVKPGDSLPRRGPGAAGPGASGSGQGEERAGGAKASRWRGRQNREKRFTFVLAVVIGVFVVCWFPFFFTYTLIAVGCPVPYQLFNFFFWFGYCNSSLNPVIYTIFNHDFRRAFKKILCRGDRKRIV

[19] = tested on: Rattus norvegicus; experiment: Approximate effective dose (AED) in inhibition of spontaneous motor activity when administered perorally; type: functional
Procedure, shortened: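 Three groups of five animals, each group at a different dose. Mean log activity count per group compared with vehicle controls, and the difference plotted against log dose. AED taken at the dose giving a 0.3 log-unit (about 2-fold) difference from control.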

[20] = tested on: Rattus norvegicus; experiment: Reversal of trifluoperazine-induced catalepsy in rats when administered perorally; Inactive, maximum dose examined was 20 mg/Kg; type: functional, organism-based
[21] = tested on: Rattus norvegicus; experiment: Induction of catalepsy in rats when administered perorally; type: functional; settings: po

| SMILES | IC50 [2] [nM] | ED50 [3] [mg/kg] | ED50 [4] [mg/kg] | ED50 [7] | MED50 [9] [mg/kg] | MED50 [10] [mg/kg] | IC50 [13] [nM] | IC50 [14] [nM] | pIC50 [15] | IC50 [18] [nM] | AED [19] [mg/kg] | also measured |
| --- | --- | --- | --- | --- | --- | --- | --- | --- | --- | --- | --- | --- |
| Cl.O=C1SC2(CCCC2)C(=O)N1CCCCN1CCN(c2nccc3ccsc23)CC1 | 3.7 | 43.1 | 46.7 | inactive |  |  |  |  |  |  |  | IC50 [1]: 36.8 nM; pIC50 [5]: 6.38; MED50 [6]: inactive; IC50 [8]: 20.2 nM |
| CN(C)CCCN1c2ccccc2Sc2ccc(Cl)cc21 [CHLORPROMAZINE] | > 1000 |  | 9.6 | inactive | 6 | 25 |  |  |  |  |  | pIC50 [11]: 6.43; ED50 [12]: 4.1 mg/kg |
| OC(CCCN1CCN(c2nccc3sccc23)CC1)c1ccc(F)cc1 (stereo unspecified) | 3.8 | 9.9 | 9 |  |  |  | 5.8 | 22.8 | 7.14 |  |  | MED ([10]; po): 10 mg/kg; MED [16]: 10 mg/kg |
| Cl.c1cc2occc2c(N2CCNCC2)n1 |  | 7.3 |  |  |  |  | 377 | 426 | < 6.00 | 144 | 10.7 | IC50 [17]: 150 nM |
| Cl.c1cc2sccc2c(N2CCNCC2)n1 | 71.3 | 28.6 |  |  |  |  | 141 | 139 | < 6.00 | 113 | 20.9 |  |
| CN1CCN(C2=Nc3cc(Cl)ccc3Nc3ccccc32)CC1 [CLOZAPINE] |  |  |  |  | 10 | 50 |  |  |  |  |  | ED50 [20]: inactive; ED50 [21]: > 200 mg/kg |
